# Wnt bcat act = activators of Wnt/beta-catenin signaling | Wnt/beta-catenin reporter cell assay, activator, plate reader | activation, % at 9.35 µM | hit rate 1.2% among 300,000 | AID 743398; in the data active = activation above about 30%, passing the limit was not always enough
# HSF1 activator = increases HSF-1 driven luciferase reporter signal | NIH3T3-HGL HSF-1 luciferase reporter, MG132, 8 h; 100% = twice DMSO control signal | activation, % at 9 µM | hit rate 1.7% among 300,000 | AID 504408;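 active = mean replicate activation of at least 50% with a set share of replicates each reaching 50%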
# SR-BI HDL uptake = blocks mouse SR-BI lipid uptake from DiI-HDL; Q61009; ldlA[mSR-BI] CHO cells, DiI-HDL uptake fluorescence, 3 h; hit rate 0.96% among 320,000; inhibition, % at 12.5 µM; AID 488896;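 active = mean replicate inhibition of at least 70% and a set share of replicates each scoring 70 or more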
# Target sequence (Q61009 whole entry, looked up): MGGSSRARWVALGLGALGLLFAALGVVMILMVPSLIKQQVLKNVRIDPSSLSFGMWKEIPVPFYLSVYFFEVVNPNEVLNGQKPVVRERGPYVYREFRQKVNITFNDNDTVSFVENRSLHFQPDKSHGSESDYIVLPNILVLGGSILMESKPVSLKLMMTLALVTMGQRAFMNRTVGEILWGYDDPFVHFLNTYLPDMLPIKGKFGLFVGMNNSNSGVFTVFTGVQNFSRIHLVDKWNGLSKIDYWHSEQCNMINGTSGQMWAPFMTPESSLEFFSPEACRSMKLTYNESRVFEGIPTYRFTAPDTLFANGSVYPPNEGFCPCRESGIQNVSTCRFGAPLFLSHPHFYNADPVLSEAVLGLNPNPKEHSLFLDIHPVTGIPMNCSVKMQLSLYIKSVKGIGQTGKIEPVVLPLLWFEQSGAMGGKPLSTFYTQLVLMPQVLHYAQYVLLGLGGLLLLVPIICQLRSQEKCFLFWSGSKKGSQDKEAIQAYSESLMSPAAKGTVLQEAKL
# SR-BI DiI-HDL act = enhances SR-BI lipid uptake from DiI-HDL. CHO ldlA[mSR-BI] cells, DiI-HDL uptake fluorescence, 3 h; 100 = double the neutral-control signal. activation, % at 12.5 µM. hit rate 0.096% among 320,000;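 active = mean replicate activation of at least 60% and every replicate at or above 60%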
#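 system = CHO ldlA[mSR-BI] cells, LDL receptor-null, SR-BI overexpressing | medium = Ham's F12 with 0.5% BSA, HEPES 25 mM, pH 7.4 | probe or stimulus = DiI-HDL 10 µg/mL | compound dosing = single-point compound dose | incubation = compound exposure 3 h, 37 °C | technique = DiI fluorescence, bottom read | read-out = cell-associated DiI fluorescence as measure of HDL uptake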
# MITF act = increases MITF-driven TRPM1 promoter luciferase signal | hit rate 0.75% among 300,000 | SK-MEL-5 TRPM1-promoter luciferase, 24 h; % of positive control, neutral wells = 0 | activation, % at 12.5 µM;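 active = mean activation of at least 80% with every replicate also reaching 80%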
# DiI quench = counter-screen for SR-BI lipid transfer inhibitors: DiI fluorescence quenchers | shares compounds with SR-BI HDL uptake | cell-free DiI-HDL fluorescence quenching, 30 min | AC50, µM (series often up to 35 µM) | hit rate 20% among 470;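 active = quenching, a falling signal, with AC50 below a set limit tied to the top valid dose, actives reach about 32 µM in these data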
# A number is an active result; n = inactive; u = inconclusive; x = no result given. Compounds with a hit are over-represented: about 3.6% of the library has one in this group of screens.
SMILES,Wnt bcat act,HSF1 activator,SR-BI HDL uptake,SR-BI DiI-HDL act,MITF act,DiI quench
O=C(Nc1cccc(S(=O)(=O)N2CCOCC2)c1)C1COc2ccccc2O1 (configuration not stated),n,x,n,n,n,x
COc1ccccc1OCC(=O)Nc1ccc2c(c1)OCO2,n,n,n,n,n,x
Cc1cc(C)n(CC(=O)NC2CCCc3c2cnn3-c2ccc(C)c(C)c2)n1 (configuration not stated),n,n,u,n,n,n
O=C(OCc1ccccc1)N1CCC2CC1c1cc(-c3ccc(F)cc3)ccc12 (configuration not stated),n,x,x,x,n,n
CC(C(=O)NCc1ccccc1)N(Cc1ccccc1Cl)C(=O)c1snc(C(N)=O)c1N (configuration not stated),n,n,84.4,n,n,n
O=C(Nc1ccc(-c2csc(Nc3ccccc3)n2)cc1)c1cccc(C(F)(F)F)c1,n,n,113.7,n,n,1.54µM
CC[C@@H](C)[C@H](NC(=O)Cc1c(C)c2cc3c(C)c(C)oc3c(C)c2oc1=O)C(=O)O,n,n,94.5,n,x,n
CC[C@@H](C)[C@H](NC(=O)Cc1c(C)c2cc3c(C)coc3c(C)c2oc1=O)C(=O)O,n,n,x,x,n,x
COc1cc(NC(=O)c2cc(-n3cnnc3)ccc2Cl)cc(OC)c1,x,n,n,n,n,n
Cn1c(SCC(=O)c2ccccc2)ncc(C(=O)Nc2ccccc2)c1=O,n,n,n,n,n,x
ON=C(CCc1ccccc1)c1ccccc1,n,x,x,x,x,x
O=C(Cn1c(NCCO)nc2ccccc21)NCCc1ccccc1,x,n,n,n,n,x
Cc1ccccc1NC(=O)N(CCc1nc2ccccc2[nH]1)Cc1ccccc1,x,n,96,n,n,n
CCCCC1Cc2[nH]c(=S)[nH]c(=O)c2C(c2ccc(Cl)cc2)O1 (configuration not stated),n,x,x,x,x,x
O=C(CN(C(=O)Cn1nnc(-c2ccc(F)cc2)n1)C1CCCC1)NC1CCCC1,x,x,94,n,n,n
Cc1cc(C)c2c(c1)NC(c1cc3c(cc1Br)OCO3)C1CC=CC21 (configuration not stated),n,n,u,n,n,n
Cc1ccsc1-c1nc(-c2ccccc2)c(-c2ccccc2)[nH]1,53,n,71,n,x,32µM
COc1ccc(C2/C=C\CN(S(=O)(=O)c3ccc4ccccc4c3)CC(=O)N2Cc2ccc(F)cc2)cc1 (configuration not stated),n,x,n,n,n,n
Cc1ccc(-c2cc(C(F)F)n3ncc(C(=O)N4CCN(c5cccc(C)c5C)CC4)c3n2)cc1,x,n,n,n,n,n
Cc1nc(CN2CCN(Cc3nc(C(c4ccccc4)c4ccccc4)no3)CC2)cs1,n,69,n,n,n,x
CCOc1ccc(C(=O)Nc2ccc(S(=O)(=O)N3C[C@@H]4C[C@@H](C3)c3cccc(=O)n3C4)cc2)cc1,n,x,75,n,n,n
CN1CCC2CC1c1cc(-c3ccc(C(F)(F)F)cc3)ccc12 (configuration not stated),n,x,n,n,n,n
Cc1cc(C)cc(N2CN=C3SCC(=O)N3C2)c1,x,n,u,n,n,n
CCN(C)C1CN(Cc2cn(CCCC(=O)OC)nn2)S(=O)(=O)C1 (configuration not stated),n,x,x,x,x,x
CCC(C)(C)NC(=O)C(c1ccc(C)cc1)N(Cc1cccs1)C(=O)c1ccc2c(c1)OCCO2 (configuration not stated),x,55.2,76.5,n,n,n
CN(C)c1ccc(C=Cc2cnccn2)cc1,n,x,n,n,n,x
CC(=O)c1ccc(N2CCN(C(=O)c3cc(-c4cccnc4)nc4ccc(Br)cc34)CC2)cc1,n,n,n,n,n,n
